Test results as given in ChEMBL document CHEMBL4715744, “Concise synthesis of carbazole-1,4-quinones and evaluation of their antiproliferative activity against HCT-116 and HL-60 cells” (Eur J Med Chem, 2016).

How the values were obtained:
[1] = tested on: HCT-116; assay: Cytotoxicity against human HCT-116 cells assessed as reduction in cell viability incubated for 48 hrs by MTT assay; type: functional, cell-based; conditions: HCT-116, 48 h
How it was run: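 Antiproliferative test on HCT-116 colon tumour cells, read out by MTT; activity expressed as IC50.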

[2] = tested on: HL-60; assay: Cytotoxicity against human HL-60 cells assessed as reduction in cell viability incubated for 48 hrs by WST-1 assay; type: functional, cell-based; conditions: HL-60, 48 h
How it was run: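 HL-60 promyelocytic leukaemia cells, with proliferation read out by WST-1; activity expressed as IC50.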

Row | Compound | IC50 [1] [µM] | IC50 [2] [µM]
1 | COCn1c2c(c3ccccc31)C(=O)C=CC2=O | 1.31 | 1.38
2 | CC1=CC(=O)c2[nH]c3ccc(C(F)(F)F)cc3c2C1=O | 0.921 | 1.13
3 | CC1=CC(=O)c2[nH]c3ccc(F)cc3c2C1=O | 2.7 | 4.4
4 | CC1=CC(=O)c2[nH]c3cc(C)ccc3c2C1=O | 1 | 6.93
5 | CC1=CC(=O)c2[nH]c3cc(C(F)(F)F)ccc3c2C1=O | > 10 | 6.02
6 | CC1=CC(=O)c2[nH]c3cc(F)ccc3c2C1=O | 1 | 1.47
7 | CC1=CC(=O)c2[nH]c3cc(Cl)ccc3c2C1=O | 0.895 | > 10
8 | COCn1c2c(c3ccccc31)C(=O)C=C(C)C2=O | > 10 | > 10
9 | CC1=CC(=O)c2[nH]c3ccccc3c2C1=O [MURRAYAQUINONE A] | 3.72 | 3.02
10 | COc1ccc2c3c([nH]c2c1)C(=O)C=C(C)C3=O | 0.992 | 1.75
11 | COc1ccc(OC)c2c3c([nH]c12)C(=O)C=C(C)C3=O | 1.84 | 2.27
12 | CC1=CC(=O)c2[nH]c3ccc(Cl)cc3c2C1=O | 2.21 | 1.28
13 | COCn1c2c(c3ccccc31)C(=O)C(C)=CC2=O | 6.49 | 3.92
14 | COc1cc(OC)c2c3c([nH]c2c1)C(=O)C=C(C)C3=O | > 10 | 7.26
15 | O=C1C=CC(=O)c2c1[nH]c1ccccc21 | 0.763 | 1
16 | CC1=CC(=O)c2[nH]c3cc([N+](=O)[O-])ccc3c2C1=O | 1.37 | 1.58
17 | COc1cc(OC)c2[nH]c3c(c2c1)C(=O)C(C)=CC3=O | 3.6 | 3.82
18 | CC1=CC(=O)c2[nH]c3cc4ccccc4cc3c2C1=O | > 10 | 5.27
19 | CC1=CC(=O)c2[nH]c3ccc4ccccc4c3c2C1=O | > 10 | > 10
20 | CC1=CC(=O)c2[nH]c3ccc(C)cc3c2C1=O | 2.03 | > 10
21 | CC1=CC(=O)c2[nH]c3ccc([N+](=O)[O-])cc3c2C1=O | 0.569 | 1.03
22 | COc1ccc2[nH]c3c(c2c1)C(=O)C(C)=CC3=O | 1.6 | 3.41
23 | COc1cc2[nH]c3c(c2cc1OC)C(=O)C(C)=CC3=O | 4.09 | 8.95
24 | COc1ccc2[nH]c3c(c2c1OC)C(=O)C(C)=CC3=O | > 10 | > 10
